Bioassay records (PubChem)
Mcl1 Bid PPI – Mcl-1/Bid binding inhibitors, primary screen, biochemical, TR-FRET, 1536-well; Induced myeloid leukemia cell differentiation protein Mcl-1 (Homo sapiens), Q07820; 0.97% of 220,000 active; inhibition, % at 21.7 µM; TR-FRET Mcl-1/Bid-Dy647 peptide binding;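 active = compounds that cut the binding signal by more than half at the single screening dose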;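 also: His-tagged Mcl-1 with europium anti-His antibody binding Bid BH3 peptide; 0% = Mcl-1 plus peptide wells and 100% = peptide-only wells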
Target sequence (Q07820 whole entry, looked up): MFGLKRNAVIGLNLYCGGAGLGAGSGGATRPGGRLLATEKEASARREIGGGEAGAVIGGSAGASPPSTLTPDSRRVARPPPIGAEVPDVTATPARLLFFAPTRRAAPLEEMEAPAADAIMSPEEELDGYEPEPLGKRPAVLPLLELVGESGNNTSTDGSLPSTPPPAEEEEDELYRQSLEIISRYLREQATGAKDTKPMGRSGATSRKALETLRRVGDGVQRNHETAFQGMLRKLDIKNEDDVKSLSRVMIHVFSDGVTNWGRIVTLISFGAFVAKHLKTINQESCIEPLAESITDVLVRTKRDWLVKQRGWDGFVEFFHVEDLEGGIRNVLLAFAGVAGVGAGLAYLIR
Arbovirus anti – antivirals against arbovirus infection, primary screen, cell-based, full library, 10K replicate subset. arbovirus infection cell-based antiviral screen. inhibition, % at 10 µM. 0.37% of 200,000 active. AID 1251, 2008; in the data active = inhibition above about 30%
Calb biofilm kill – clotrimazole potentiators killing C. albicans biofilm, primary screen, 4-compound mixtures. C. albicans biofilm persisters + clotrimazole, fluorescence viability; primary screen in compound mixtures of four per well. 0.02% of 120,000 active. inhibition, % at 7.6 µM;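 active = inhibition above 30.3% in the primary screen of four-compound pools, then above 30% when the compound was retested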;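 also: compounds exposed to preformed 24 h biofilms for 48 h; 0% = untreated biofilm control and 100% = clotrimazole plus chlorhexidine kill blank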
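System: C. albicans CAF4-2 wild-type biofilms; Medium: RPMI/MOPS medium, pH 7.0; Reagent: Clotrimazole, 50 µg/mL; Times: biofilm formation 24 h, compound exposure 48 h, 37 °C; Detection: 2-h Alamar Blue fluorescence, 535/590 nm excitation/emission; Evaluation: percent inhibition of biofilm viability.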
Calpain2 inh – inhibitors of pig calpain II, primary screen, biochemical, fluorogenic peptide substrate, 1536-well; purified calpain II, 30 min; 0.37% of 220,000 active; inhibition, % at 16 µM;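 active = inhibition above about 50%, limit read from the data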
Bim-Mcl-1 – inhibitors of Bim peptide binding to Mcl-1, primary screen, biochemical, bead-based flow cytometry, multiplex. Induced myeloid leukemia cell differentiation protein Mcl-1 (Homo sapiens), Q07820. Bim peptide-Mcl-1 binding. inhibition, % at 10 µM. 0.1% of 190,000 active. AID 1009, 2008; in the data active = inhibition above about 40%;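 also: 0% = no compound tracer wells and 100% = peptide blocker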
Mcl1 Noxa PPI – Mcl-1/Noxa binding inhibitors, primary screen, biochemical, TR-FRET, 1536-well | 1.5% of 220,000 active | Induced myeloid leukemia cell differentiation protein Mcl-1 (Homo sapiens), Q07820 | inhibition, % at 21.7 µM | TR-FRET Mcl-1/Noxa peptide binding, 2 h;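 active = compounds that cut the protein-peptide binding signal by more than 50% relative to plate controls in a single-dose test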;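 also: His-tagged Mcl-1 with rhodamine Noxa BH3 peptide and terbium anti-His antibody; 0% = Mcl-1 plus Noxa peptide wells and 100% = peptide-only wells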
* = called active by the depositor; i = inactive; / = no result shown. Shown are actives, neighbours in structure and some others; about 2.8% of the full set was active somewhere.

SMILES	Mcl1 Bid PPI	Arbovirus anti	Calb biofilm kill	Calpain2 inh	Bim-Mcl-1	Mcl1 Noxa PPI
O=C(O)c1ccc(N/N=C/c2ccc(-c3cc(Cl)ccc3Cl)o2)cc1	62*	/	27	23	/	111*
N#Cc1cc(-c2ccccc2)nc(Oc2ccccc2)n1	83*	17	12	-12	-5	-1
CCN(CC)c1ccc(NC(=O)c2c(OC)cccc2OC)c(C)c1	-34	38*	/	5	0	16
CN(C)C(=S)Nc1ccc2c(c1)OCCO2	-21	/	2	4	/	6
C/C=C(/C)C(=O)Nc1cccc(C2=NOC3(C2)C[C@@H](C(N)=O)N(C(=O)CC(c2ccccc2)c2ccccc2)C3)c1 (stereo partly drawn)	-15	/	8	-68	/	11
CC(C)CCn1cnc2c(oc3nc4c(cc32)CCCC4)c1=O	-12	/	1	-14	/	4
COc1cccc(-n2c([S-])c(C(=O)Nc3ccc(S(=O)(=O)N4CCOCC4)cc3)[n+]3cc(C(N)=O)ccc23)c1	-62	/	5	5	/	-113
Cn1/c(=N/N=C/c2ccccn2)sc2ccccc21	-23	-4	4	-6	2	-5
Cc1ccc(-n2c(C)cc(/C=C3/C(=N)N4C(c5ccccc5)=CSC4=NC3=O)c2C)cc1	-13	0	22	-195	-3	12
Cc1cc(-c2csc(NCc3ccccc3)n2)c(C)n1C	4	8	4	-75	2	69*
CN(Cc1ccccc1)c1nc(N)c([N+](=O)[O-])c(NCc2ccccc2)n1	-13	36*	8	13	-4	8
C/C(=N\NC(=O)COc1ccc([N+](=O)[O-])cc1)C(C)(C)C	-6	81*	/	13	-5	-18
O=C(Oc1ccc(Nc2ncnc3ccccc23)cc1)c1cccnc1	73*	-17	0	-7	-2	44
COc1ccc(C(=O)NNC(=O)c2ccncc2)cc1	-11	-4	7	-2	-4	61*
COc1cc(/C=C/C(=O)OCC(=O)Nc2ccc(C)cc2[N+](=O)[O-])ccc1O	-36	-4	14	-22	3	55*
O=C(Nc1ccc(-c2nc3ccc(NC(=O)c4cccs4)cc3[nH]2)cc1)c1cccs1	84*	-18	/	i	-11	65*
CC(CSc1nnnn1-c1ccccc1)Cn1c(N2CCN(C)CC2)nc2c1c(=O)[nH]c(=O)n2C (stereo not drawn)	-38	25	8	-8	5	52*
C#CCOCCOCCOCCNc1nc(N2CCN(C(=O)[C@H](CCCCN)n3cc([C@@H](N)C(C)CC)nn3)CC2)nc(N2CCN(C(=O)[C@H](CCCCN)n3cc([C@@H](N)CO)nn3)CC2)n1 (stereo partly drawn)	88*	2	7	22	0	35
CC(=O)c1ccccc1NCC(=O)Nc1ccc(C)cc1	3	-10	19	-37	3	12
CCn1c(S(=O)(=O)O)nc2ccccc21	-4	/	15	12	/	-1
O=C(NNC1=Nc2cccc3cccc1c23)c1ccc(Br)cc1	-37	-15	15	-14	1	39
O=C1N(Cc2cccc(Cl)c2)C[C@@H]2C[C@@H](c3c[nH]c4ccccc34)N3CCC[C@@]123	-61	9	6	-62	-4	8
CC(C)Oc1ccc(/C(O)=C2/C(=O)C(=O)N(CCN(C)C)C2c2cccs2)cc1 (stereo not drawn)	-22	-1	7	8	-2	0
Cc1ccc(NC(=O)C(Nc2cccc(C)c2)c2ccccc2)cc1 (stereo not drawn)	-31	-6	15	13	-2	31
O=C(CCNc1ccc(F)cc1)c1cccc([N+](=O)[O-])c1	-4	-44	/	14	-2	14
SMILES	Mcl1 Bid PPI	Arbovirus anti	Calb biofilm kill	Calpain2 inh	Bim-Mcl-1	Mcl1 Noxa PPI
c1ccc(OCCCCN2CCOCC2)cc1	-54	-2	/	7	0	-11
COc1cccc(NC(=O)CSC(N)=O)c1	-14	-5	13	-9	0	-1
Cn1c(=O)c2c(O)c([N+](=O)[O-])c(=O)n(C)c2n(C)c1=O	13	/	17	4	/	19
COc1ccc(C2CC(c3c(-c4ccccc4)c4cc(Cl)ccc4[nH]c3=O)=NN2S(C)(=O)=O)cc1OC (stereo not drawn)	59*	3	/	-73	0	-5
CCOc1cccc2sc(Cl)nc12	-22	0	16	30	-4	12
Cc1nc2sc(C(=O)Nc3ccccc3)c(N)c2c(C)c1[N+](=O)[O-]	-4	1	18	27	0	14
CN(/N=C\c1ccc(O)c(O)c1)c1nc(-c2ccccc2)cc(-c2ccccc2)n1	22	-33	13	-67	0	72*
COc1ccccc1NC(=O)c1c(C)oc2c1CCCC2	-26	6	8	-1	0	0
Cc1cc(C)c2c(=O)n(CC(=O)Nc3ccc(Cl)cc3)sc2n1	-42	/	14	-16	/	27
CC1=C/C(=C\c2ccc(Br)o2)C(=O)O1	-5	3	19	-4	-6	71*
CN(C1=NC(=O)CS1)c1ccc(O)cc1	97*	/	13	13	/	-6
CC1CCN(CCOCCOc2ccc(Cl)cc2Br)CC1	38	2	/	-25	0	13
O=c1cc(-c2ccc(O)c(O)c2)oc2cc(O)cc(O)c12	-65	/	8	39	/	66*
O=C1OC(c2cccs2)=N/C1=C/c1ccc(-c2cccc(C(=O)O)c2)o1	79*	13	16	-32	4	96*
Cc1ccc(S(=O)(=O)N2C(=O)/C(=C3\SC(=S)NC3=O)c3ccccc32)cc1	-66	/	10	15	/	70*
CCOc1ccccc1N1CCN(C(=O)/C=C/c2cccc([N+](=O)[O-])c2)CC1	-24	10	0	30	-6	5
NC(=O)CC[C@@H]1NC(=O)[C@H](CO)NC(=O)c2cc([N+](=O)[O-])cc(I)c2NCCC[C@@H](C(N)=O)NC(=O)[C@H](Cc2ccc(O)cc2)NC1=O	41	5	14	-74	0	62*
Cc1ccc(Oc2ccc(C(=O)NCc3ccncc3)cc2)cc1	-13	-4	14	50*	0	-3
O=C(COc1ccc(F)cc1)NN1C(=O)CSC1=S	-45	8	16	52*	-3	10
CC(C)(C)NC(=O)CN(Cc1ccc2c(c1)OCO2)C(=O)CNC(=O)c1cccs1	-31	-7	8	17	0	7
COc1ccc(S(=O)(=O)Nc2nnc(Cc3ccc(OC)c(OC)c3)s2)cc1	-13	-2	18	11	0	-3
